Data reported in ChEMBL document CHEMBL3779892, “Increasing the binding affinity of VEGFR-2 inhibitors by extending their hydrophobic interaction with the active site: Design, synthesis and biological evaluation of 1-substituted-4-(4-methoxybenzyl)phthalazine derivatives” (Eur J Med Chem, 2016).

How the values were obtained:
Format in all cases: functional
MDA-MB-468 = assay: Growth inhibition of human MDA-MB-468 cells at 10 uM after 48 hrs by sulforhodamine B assay; details: MDA-MB-468, 48 h, read-out: GI
Method in brief: (§1)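 Run at NCI on the 60-line panel. Cells grown in RPMI 1640 with 5% FBS and 2 mM L-glutamine, plated at 5000–40,000 cells/well by doubling time, and held 24 h at 37 °C before dosing. Drug (DMSO stock) given at a single final 10 µM in triplicate wells for 48 h. Adherent cells fixed with cold TCA (10% final), suspension cells with 16% TCA. SRB stain read at 515 nm. Percent growth from Tz, C and Ti.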

MDA-MB-231 = assay: Growth inhibition of human MDA-MB-231 cells at 10 uM after 48 hrs by sulforhodamine B assay; details: MDA-MB-231, 48 h, read-out: GI; method in brief: as §1
CCRF-CEM = assay: Growth inhibition of human CCRF-CEM cells at 10 uM after 48 hrs by sulforhodamine B assay; details: read-out: GI; method in brief: as §1
K562 = assay: Growth inhibition of human K562 cells at 10 uM after 48 hrs by sulforhodamine B assay; details: K562, 48 h, read-out: GI; method in brief: as §1
SR = assay: Growth inhibition of human SR cells at 10 uM after 48 hrs by sulforhodamine B assay; details: read-out: GI
Method in brief: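 NCI-60 screen. Cells were grown in RPMI 1640 with 5% FBS and 2 mM L-glutamine, plated at 5000–40,000 cells/well and held 24 h at 37 °C, 5% CO2. Single 10 µM final dose from DMSO stock, triplicate wells, 48 h. Settled cells were fixed with 80% TCA (16% final) and stained with 0.4% SRB. Dye was solubilized in 10 mM Tris and read at 515 nm. Growth was calculated against time-zero and untreated wells.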

A549 = assay: Growth inhibition of human A549 cells at 10 uM after 48 hrs by sulforhodamine B assay; details: A549, 48 h, read-out: GI; method in brief: as §1
[1] = Growth inhibition of human HOP92 cells at 10 uM after 48 hrs by sulforhodamine B assay; details: HOP-92, 48 h, read-out: GI; method in brief: as §1
NCI-H226 = assay: Growth inhibition of human NCI-H226 cells at 10 uM after 48 hrs by sulforhodamine B assay; details: NCI-H226, 48 h, read-out: GI; method in brief: as §1
NCI-H23 = assay: Growth inhibition of human NCI-H23 cells at 10 uM after 48 hrs by sulforhodamine B assay; details: NCI-H23, 48 h, read-out: GI; method in brief: as §1
NCI-H460 = assay: Growth inhibition of human NCI-H460 cells at 10 uM after 48 hrs by sulforhodamine B assay; details: NCI-H460, 48 h, read-out: GI; method in brief: as §1
NCI-H522 = assay: Growth inhibition of human NCI-H522 cells at 10 uM after 48 hrs by sulforhodamine B assay; details: NCI-H522, 48 h, read-out: GI; method in brief: as §1
HT-29 = assay: Growth inhibition of human HT-29 cells at 10 uM after 48 hrs by sulforhodamine B assay; details: HT-29, 48 h, read-out: GI; method in brief: as §1
KM12 = assay: Growth inhibition of human KM12 cells at 10 uM after 48 hrs by sulforhodamine B assay; details: KM12, 48 h, read-out: GI; method in brief: as §1
[2] = Growth inhibition of human SW620 cells at 10 uM after 48 hrs by sulforhodamine B assay; details: SW-620, 48 h, read-out: GI
Method in brief: (§2)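 NCI-60 panel, adherent cells grown in RPMI 1640 with 5% FBS and 2 mM L-glutamine, plated at 5000–40,000 cells/well and preincubated 24 h at 37 °C, 5% CO2. 10 µM final compound from DMSO stock, triplicate wells, 48 h. Fixed with cold TCA (10% final, 60 min, 4 °C) and stained with 0.4% SRB. Absorbance read at 515 nm; growth calculated against time-zero and control wells.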

[3] = Growth inhibition of human SF268 cells at 10 uM after 48 hrs by sulforhodamine B assay; details: SF-268, 48 h, read-out: GI; method in brief: as §1
[4] = Growth inhibition of human SF295 cells at 10 uM after 48 hrs by sulforhodamine B assay; details: SF-295, 48 h, read-out: GI; method in brief: as §1
[5] = Growth inhibition of human SNB19 cells at 10 uM after 48 hrs by sulforhodamine B assay; details: SNB-19, 48 h, read-out: GI; method in brief: as §1
[6] = Growth inhibition of human SNB75 cells at 10 uM after 48 hrs by sulforhodamine B assay; details: SNB-75, 48 h, read-out: GI; method in brief: as §1
M14 = assay: Growth inhibition of human M14 cells at 10 uM after 48 hrs by sulforhodamine B assay; details: M14, 48 h, read-out: GI; method in brief: as §1
MDA-MB-435 = assay: Growth inhibition of human MDA-MB-435 cells at 10 uM after 48 hrs by sulforhodamine B assay; details: MDA-MB-435, 48 h, read-out: GI; method in brief: as §1
SK-MEL-28 = assay: Growth inhibition of human SK-MEL-28 cells at 10 uM after 48 hrs by sulforhodamine B assay; details: SK-MEL-28, 48 h, read-out: GI; method in brief: as §1
SK-MEL-5 = assay: Growth inhibition of human SK-MEL-5 cells at 10 uM after 48 hrs by sulforhodamine B assay; details: SK-MEL-5, 48 h, read-out: GI; method in brief: as §1
[7] = Growth inhibition of human UACC62 cells at 10 uM after 48 hrs by sulforhodamine B assay; details: UACC-62, 48 h, read-out: GI; method in brief: as §2
[8] = Growth inhibition of human OVCAR3 cells at 10 uM after 48 hrs by sulforhodamine B assay; details: OVCAR-3, 48 h, read-out: GI; method in brief: as §1
[9] = Growth inhibition of human OVCAR5 cells at 10 uM after 48 hrs by sulforhodamine B assay; details: OVCAR-5, 48 h, read-out: GI; method in brief: as §1
[10] = Growth inhibition of human OVCAR8 cells at 10 uM after 48 hrs by sulforhodamine B assay; details: OVCAR-8, 48 h, read-out: GI; method in brief: as §1
[11] = Growth inhibition of human NCI-ADR-RES cells at 10 uM after 48 hrs by sulforhodamine B assay; details: read-out: GI; method in brief: as §1
A498 = assay: Growth inhibition of human A498 cells at 10 uM after 48 hrs by sulforhodamine B assay; details: A498, 48 h, read-out: GI; method in brief: as §1
ACHN = assay: Growth inhibition of human ACHN cells at 10 uM after 48 hrs by sulforhodamine B assay; details: read-out: GI; method in brief: as §1
[12] = Growth inhibition of human UO31 cells at 10 uM after 48 hrs by sulforhodamine B assay; details: UO-31, 48 h, read-out: GI; method in brief: as §2
[13] = Growth inhibition of human PC3 cells at 10 uM after 48 hrs by sulforhodamine B assay; details: PC-3, 48 h, read-out: GI; method in brief: as §1
[14] = Growth inhibition of human DU145 cells at 10 uM after 48 hrs by sulforhodamine B assay; details: DU-145, 48 h, read-out: GI; method in brief: as §1
[15] = Growth inhibition of human Hs 578T cells at 10 uM after 48 hrs by sulforhodamine B assay; details: read-out: GI; method in brief: as §1

Structure (SMILES) | inhibition of growth at 10 µM (MDA-MB-468) [%] | inhibition of growth at 10 µM (MDA-MB-231) [%] | inhibition of growth at 10 µM (CCRF-CEM) [%] | inhibition of growth at 10 µM (K562) [%] | inhibition of growth at 10 µM (SR) [%] | inhibition of growth at 10 µM (A549) [%] | inhibition of growth at 10 µM [1] [%] | inhibition of growth at 10 µM (NCI-H226) [%] | inhibition of growth at 10 µM (NCI-H23) [%] | inhibition of growth at 10 µM (NCI-H460) [%] | inhibition of growth at 10 µM (NCI-H522) [%] | inhibition of growth at 10 µM (HT-29) [%] | inhibition of growth at 10 µM (KM12) [%] | inhibition of growth at 10 µM [2] [%] | inhibition of growth at 10 µM [3] [%] | inhibition of growth at 10 µM [4] [%] | inhibition of growth at 10 µM [5] [%] | inhibition of growth at 10 µM [6] [%] | inhibition of growth at 10 µM (M14) [%] | inhibition of growth at 10 µM (MDA-MB-435) [%] | also measured
COc1ccc(Cc2nnc(Nc3ccc(NC(=O)Nc4ccc(Cl)c(C(F)(F)F)c4)cc3)c3ccccc23)cc1 | 37 | 41 | 55 | 43 | 40 | 48 | < 30 | < 30 | < 30 | 36 | 68 | 61 | 51 | < 30 | < 30 | 50 | 45 | 50 | 40 | 35 | inhibition of growth at 10 µM (SK-MEL-28): < 30%; inhibition of growth at 10 µM (SK-MEL-5): 36%; inhibition of growth at 10 µM [7]: < 30%; inhibition of growth at 10 µM [8]: 78%; inhibition of growth at 10 µM [9]: 30%; inhibition of growth at 10 µM [10]: 66%; inhibition of growth at 10 µM [11]: 67%; inhibition of growth at 10 µM (A498): < 30%; inhibition of growth at 10 µM (ACHN): 50%; inhibition of growth at 10 µM [12]: < 30%; inhibition of growth at 10 µM [13]: 45%; inhibition of growth at 10 µM [14]: < 30%; inhibition of growth at 10 µM [15]: 48%
COc1ccc(Cc2nnc(Nc3ccc(NC(=O)Nc4ccccc4Cl)cc3)c3ccccc23)cc1 | < 30 | < 30 | < 30 | < 30 | < 30 | < 30 | < 30 | < 30 | < 30 | < 30 | 33 | < 30 | < 30 | < 30 | < 30 | < 30 | < 30 | < 30 | < 30 | < 30 | inhibition of growth at 10 µM (SK-MEL-28): < 30%; inhibition of growth at 10 µM (SK-MEL-5): < 30%; inhibition of growth at 10 µM [7]: < 30%; inhibition of growth at 10 µM [8]: < 30%; inhibition of growth at 10 µM [9]: < 30%; inhibition of growth at 10 µM [10]: < 30%; inhibition of growth at 10 µM [11]: < 30%; inhibition of growth at 10 µM (A498): 44%; inhibition of growth at 10 µM (ACHN): < 30%; inhibition of growth at 10 µM [12]: < 30%; inhibition of growth at 10 µM [13]: < 30%; inhibition of growth at 10 µM [14]: < 30%; inhibition of growth at 10 µM [15]: < 30%
COc1ccc(Cc2nnc(Nc3ccc(NC(=O)Nc4ccc(C#N)cc4)cc3)c3ccccc23)cc1 | < 30 | 63 | 47 | 50 | 43 | 36 | < 30 | < 30 | < 30 | 40 | 54 | 45 | 37 | < 30 | < 30 | 86 | 43 | 57 | 35 | < 30 | inhibition of growth at 10 µM (SK-MEL-28): 45%; inhibition of growth at 10 µM (SK-MEL-5): < 33%; inhibition of growth at 10 µM [7]: < 30%; inhibition of growth at 10 µM [8]: < 30%; inhibition of growth at 10 µM [9]: < 30%; inhibition of growth at 10 µM [10]: < 30%; inhibition of growth at 10 µM [11]: < 30%; inhibition of growth at 10 µM (A498): 54%; inhibition of growth at 10 µM (ACHN): 48%; inhibition of growth at 10 µM [12]: 44%; inhibition of growth at 10 µM [13]: 41%; inhibition of growth at 10 µM [14]: < 30%; inhibition of growth at 10 µM [15]: 105%
